The list is not random: actives were taken first. Their share in the collection is about 3.6%.
NR3A LBD binder = binders of NR3A ligand-binding domain, primary screen, biophysical, differential scanning fluorimetry, uHTS; Glutamate receptor ionotropic, NMDA 3A (GRIN3A) ligand-binding domain; NR3A LBD differential scanning fluorimetry, Tm shift; 0% = protein alone, 100% = glycine-bound protein; Tm shift relative to glycine control, % at 25 µM; 340,000 compounds, 2.5% hits; AID 1259313, 2017;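 active = melting temperature shift of at least 10% of the positive control shift, at one fixed dose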
ATG4B inh = ATG4B protease inhibitors, primary screen, biochemical, fluorescence, uHTS; Cysteine protease ATG4B (Homo sapiens), Q9Y4P1; ATG4B cleavage of LC3-PLA2, NBD-HPC fluorescence, 1 h; inhibition, % at 8.33 µM; 340,000 compounds, 0.51% hits; in the data active = inhibition above about 40%
Target sequence (Q9Y4P1 whole entry, looked up): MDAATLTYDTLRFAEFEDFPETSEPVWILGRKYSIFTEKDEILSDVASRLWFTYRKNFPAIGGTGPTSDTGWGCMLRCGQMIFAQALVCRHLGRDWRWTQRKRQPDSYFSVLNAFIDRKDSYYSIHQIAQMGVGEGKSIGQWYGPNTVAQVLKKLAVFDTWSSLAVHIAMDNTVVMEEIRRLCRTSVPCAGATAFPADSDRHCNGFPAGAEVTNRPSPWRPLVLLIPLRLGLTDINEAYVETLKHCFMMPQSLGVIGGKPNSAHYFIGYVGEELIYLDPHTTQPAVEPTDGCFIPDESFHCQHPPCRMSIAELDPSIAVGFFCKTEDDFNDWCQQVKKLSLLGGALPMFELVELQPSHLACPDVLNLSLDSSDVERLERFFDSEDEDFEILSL
UCH37 inh = inhibitors of human UCH37 deubiquitinase, primary screen, biochemical, Ub-AMC cleavage, fluorescence | Ubiquitin carboxyl-terminal hydrolase isozyme L5 (Homo sapiens), Q9Y5K5 | 330,000 compounds, 0.33% hits | inhibition, % (no concentration beside the values) | purified proteasome/UCH37;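 active = mean inhibition over replicate wells above about 20%, limit read from the data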;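 also: 0% = compound-free wells with enzyme and 100% = wells lacking proteasome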
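Material: Human UCH37 enzyme supplied as purified proteasome complex | Schedule: 30 min preincubation with enzyme, 25 min cleavage at room temperature | Detection: AMC fluorescence 355/460 nm | Measure: % inhibition of Ub-AMC cleavage fluorescence | Controls: Wells without proteasome as full block, compound-free enzyme plus substrate as uninhibited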
NadD inh = inhibitors of S. aureus NadD, primary screen, biochemical, colorimetric, uHTS | Nicotinate-nucleotide adenylyltransferase NadD (Staphylococcus aureus N315) | purified NadD enzyme, colorimetric absorbance read-out | inhibition, % at 20 µM | 360,000 compounds, 0.78% hits | AID 602399, 2012; in the data active = inhibition above about 26%
SENP1 inh = human SENP1 catalytic domain inhibitors, primary screen, biochemical, FRET, uHTS; inhibition, % at 10 µM; Sentrin-specific protease 1 (Homo sapiens), Q9P0U3; 360,000 compounds, 0.21% hits; recombinant SENP1 catalytic domain, CyPet-SUMO1-YPet FRET cleavage; AID 624204, 2012;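 active = inhibition at least 30% at 10 µM, raw YFP signal under a set limit, fluorescence ratio 0.5 to 1.5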;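 also: 0% = enzyme with DMSO and 100% = no enzyme wells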
Target sequence (Q9P0U3 419-644 limits assumed): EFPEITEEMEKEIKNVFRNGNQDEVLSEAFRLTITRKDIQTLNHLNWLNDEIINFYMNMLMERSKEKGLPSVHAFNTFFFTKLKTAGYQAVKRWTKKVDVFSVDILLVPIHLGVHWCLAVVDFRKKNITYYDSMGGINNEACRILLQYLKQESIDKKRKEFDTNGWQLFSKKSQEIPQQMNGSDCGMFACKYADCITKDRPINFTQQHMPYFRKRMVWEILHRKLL
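System: Recombinant human SENP1 catalytic domain, His6-tagged | Incubation: Enzyme reaction for 50 min at room temperature, dark | Medium: Tris pH 8 with BME, BSA, NP40 and catalase | Also added: 25 nM SUMO1 FRET substrate | Compound: 10 µM single point, 0.5% DMSO | Measured by: FRET fluorescence in CFP and YFP emission channels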
Starred values were filed as active, the others as inactive; i = inactive; / = no result given.

SMILES | NR3A LBD binder | ATG4B inh | UCH37 inh | NadD inh | SENP1 inh
ON=C1CCC(=NO)c2nn(-c3ccc(Cl)cc3Cl)nc21 | / | / | 0 | / | /
Cc1cc(C(=O)NN=Cc2cccn2C)no1 | / | / | 13 | / | /
COc1ccc2nc(N/C(N)=N/C(=S)Nc3cccc(C)c3)nc(C)c2c1 | 4 | 22 | 7 | 17 | -2
S=C(NCC1CCCCC1)Nc1ccc(Oc2ccccc2)cc1 | 16* | 29 | 4 | -3 | 0
O=C(Nc1csc([N+](=O)[O-])c1)Nc1ccccc1Cl | 39* | -4 | 4 | -4 | 3
Cc1ccc(/C=N/NC(=O)c2c[nH]c3ccccc23)s1 | 35* | 10 | / | 1 | -3
CC(CC(=O)Nc1cccnc1)=NNC(=O)C(=O)NC(C)C | / | / | 5 | / | /
CN1c2ccsc2C(=NNC(=O)c2c(F)cccc2F)CS1(=O)=O | / | / | 14 | / | /
CCOc1ccccc1N1CCN(C(=O)Nc2ccc(Cl)c(Cl)c2)CC1 | / | / | 2 | / | /
O=C(N/N=C/c1ccncc1)c1cc2ccccc2cc1O | 13* | -2 | / | -1 | 4
N#Cc1c(NC(=O)C2CCCO2)sc2c1CCCCCC2 (stereo not drawn) | -6 | -6 | 2 | -3 | 0
Cc1occc1C(=O)NN=C/C=C/c1ccc(N(C)C)cc1 | / | / | -28 | / | /
COc1ccc(C2CC(c3ccccc3Br)=NN2c2ccc(S(N)(=O)=O)cc2)cc1 (stereo not drawn) | 14* | 9 | -425 | 7 | -158
O=C(Nc1ccc2c(c1)CCC2)c1ccccc1 | 14* | -1 | 2 | -7 | 2
C=C(C)CN=C1SC(C(=O)Nc2sc3c(c2C(=O)OC)CCC3)C(N)=C1C(N)=O (stereo not drawn) | -1 | -21 | -12 | 12 | -38
CC(CCN1CCc2nc(-c3ccccc3)c(-c3ccccc3)cc2C1)=NO[C@@H](C)c1cc(-c2c(C)cc(C)cc2C)no1 | / | / | -2 | / | /
O=C(Nc1cccc(Br)c1)c1ccc2nc(N3C(=O)CCC3=O)sc2c1 | 14* | -20 | -31 | -7 | -14
Cc1cccc(C)c1NC(=S)NN=Cc1ccccc1C(=O)O | / | / | 1 | / | /
COc1cccc(NC(=O)Nc2ccc3nc(C)c(C)nc3c2)c1 | 28* | 0 | / | -3 | 9
COc1ccc(NS(=O)(=O)c2ccc(O)c(NC(=O)c3ccc(S(=O)(=O)N4CCCC4)cc3)c2)cc1 | 4 | -11 | 1 | -2 | 2
Cc1ccccc1/C=N/N1CCN(c2ccccc2)CC1 | 13* | 11 | / | -1 | 0
COc1ccccc1/C=C/C=Nn1c(C)nnc1C | / | / | -23 | / | /
COc1ccc(-c2nnc(NC(=O)c3ccc(S(=O)(=O)N4CCCc5ccccc54)cc3)o2)cc1 | 6 | 11 | -27 | 86* | 0
COc1ccc(S(=O)(=O)NNC(=O)c2sccc2-n2cccc2)cc1 | -1 | -4 | 0 | -2 | 1
Cc1ccc(CNC(=O)c2nnn(CC(=O)Nc3cc(C)cc(C)c3)c2N)cc1 | 20* | -8 | -2 | 3 | 1
SMILES | NR3A LBD binder | ATG4B inh | UCH37 inh | NadD inh | SENP1 inh
O=C(NN=Cc1ccsc1)c1ccc2ccccc2n1 | / | / | -1 | / | /
COc1cc2c(cc1NC(=S)Nc1cccc(C)c1)oc1ccccc12 | 26* | 9 | -2 | 12 | 2
COc1cccc(C(=O)NCC(C)(C)SCc2ccc(F)cc2)c1 | 10* | -5 | 5 | -8 | 1
CC(/C=C/c1ccco1)=NNC(=O)C(O)c1ccccc1 (stereo not drawn) | / | / | 11 | / | /
COc1ccc(C(=NO)c2nccc3cc(OC)c(OC)cc23)cc1OC | / | / | 2 | / | /
Cc1ccc(Cl)cc1NC(=O)c1cc2ccccc2cc1O | 30* | -4 | / | 5 | -35
CCC1SC(=NS(=O)(=O)c2cccs2)N(C2CCCCC2)C1=O (stereo not drawn) | / | / | -1 | / | /
CSc1ccccc1NC(=O)NCCCl | 242* | 15 | 1 | -1 | 0
CC(=NNC(=O)Cc1ccc([N+](=O)[O-])cc1)c1cccnc1 | / | / | -1 | / | /
Cc1ccc(C=Nn2c(COc3ccccc3)n[nH]c2=S)s1 | / | / | 6 | / | /
Nc1nonc1-n1nnc(C(=O)N/N=C/c2ccc3c(c2)OCO3)c1CSc1ccccc1 | 39* | -4 | / | -1 | 3
O=C1NC[C@H](Cc2ccccc2)N(C[C@@H]2CCCN2C[C@H](Cc2ccc(O)cc2)N2C[C@H](Cc3ccc(O)cc3)N(CCc3ccccc3)C(=O)C2=O)C1=O | / | / | / | 30 | 2
O=[N+]([O-])c1cccc2ccc(/C=C/c3cccc(Br)c3)nc12 | 23* | -9 | 4 | 6 | 9
Cc1ccccc1Oc1cc(NC(=O)Cn2cnc([N+](=O)[O-])c2)cc([N+](=O)[O-])c1 | 9 | -14 | / | 4 | 4
O=C(/C=C/c1ccccc1)NCCSCc1ccc(Cl)cc1 | 12* | -3 | 1 | 2 | 0
CC1(c2nnc(Cc3ccccc3)o2)CC(c2ccncc2)=NO1 (stereo not drawn) | 2 | 0 | 21* | -1 | 2
CCOc1cc(/C=N/Nc2ccc(S(=O)(=O)Nc3ccccc3C(=O)O)cc2[N+](=O)[O-])cc(Cl)c1O | / | / | / | 16 | -5
Cc1ccc(C(=O)NC(=S)Nc2c(C)ccc3nsnc23)cc1 | 11* | 6 | 3 | 3 | 2
O=C(NN=Cc1cc([N+](=O)[O-])cc([N+](=O)[O-])c1O)/C(=C\c1cccs1)NC(=O)c1ccccc1 | / | / | 12 | / | /
COc1ccc(C(=O)Nc2ccc(NC(=O)c3cccs3)c(OC)c2)cc1Cl | 33* | -1 | -191 | 4 | 1
COc1ccc2[nH]c(=O)c(CN(Cc3cccs3)C(=S)Nc3cccc(C)c3)cc2c1 | 10* | -2 | -4 | 20 | 1
Cc1ccc(/C=N/Nc2cccc3cccnc23)c(O)c1 | 10* | 0 | / | -5 | -69
CC(=O)Nc1cccc(-c2cc(-c3c(Cl)cccc3Cl)no2)c1 | -4 | 5 | 5 | -9 | 1
C=CCn1c(NS(=O)(=O)c2ccccc2)c(S(=O)(=O)c2ccc(C)cc2)c2nc3ccccc3nc21 | 11* | 7 | i | -2 | -135

Compound activity: PubChem, several laboratories
